Test results as given in ChEMBL document CHEMBL1123499, “Synthesis, saludiuretic, and antihypertensive activity of 6,7-disubstituted 1(2H)- and 3,4-dihydro-1(2H)-phthalazinones” (1986).

Assays:
Rattus norvegicus [1] = species on record: Rattus norvegicus; experiment: Saluretic activity in rats after 0-24 hours, as ratio of Na+/K+ ion concentration in urine; assay type: functional
Method in brief: (§1)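 Male Sabra rats (170-200 g), fasted 18 h, dosed orally 50 mg/kg in saline at 25 mL/kg, eight per compound, two per metabolic cage, no food or water. Urine collected 5 and 24 h after dosing and centrifuged. Chloride titrated with Hg(NO3)2/diphenylcarbazone after HNO3 acidification; Na+ and K+ by atomic absorption.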

Rattus norvegicus [2] = species on record: Rattus norvegicus; experiment: Diuretic activity in rats at time intervals of 5-24 hours; assay type: functional, Urine
Method in brief: (§2)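 Male Sabra rats (170-200 g), starved 18 h, given 50 mg/kg by stomach tube in saline (25 mL/kg load), eight per compound, saline and furosemide controls run alongside. Held two per metabolic cage at 22 °C without food or water. Urine volume measured at 5 and 24 h collections.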

Rattus norvegicus [3] = species on record: Rattus norvegicus; experiment: Saluretic activity in rats after 0-24 hours, as sodium ion concentration in urine; assay type: functional; method in brief: as §1
Rattus norvegicus [4] = species on record: Rattus norvegicus; experiment: Saluretic activity in rats after 0-5 hours, as ratio of Na+/K+ ion concentration in urine; assay type: functional; method in brief: as §1
Rattus norvegicus [5] = species on record: Rattus norvegicus; experiment: Saluretic activity in rats after 0-5 hours, as chloride ion concentration in urine; assay type: functional; method in brief: as §1
Rattus norvegicus [6] = species on record: Rattus norvegicus; experiment: Saluretic activity in rats after 0-5 hours, as sodium ion concentration in urine; assay type: functional; method in brief: as §1
Rattus norvegicus [7] = species on record: Rattus norvegicus; experiment: Saluretic activity in rats after 5-24 hours, as chloride ion concentration in urine; assay type: functional; method in brief: as §1
Rattus norvegicus [8] = species on record: Rattus norvegicus; experiment: Saluretic activity in rats after 5-24 hours, as sodium ion concentration in urine; assay type: functional; method in brief: as §1
Rattus norvegicus [9] = species on record: Rattus norvegicus; experiment: Saluretic activity in rats after 0-24 hours, as chloride ion concentration in urine; assay type: functional; method in brief: as §1
Rattus norvegicus [10] = species on record: Rattus norvegicus; experiment: Saluretic activity in rats after 0-5 hours, as potassium ion concentration in urine; assay type: functional; method in brief: as §1
Rattus norvegicus [11] = species on record: Rattus norvegicus; experiment: Compound was tested for antihypertensive activity in rat after 4 hr postdose; assay type: functional
Method in brief: (§3)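 DOCA/saline hypertensive Sprague-Dawley rats (250-350 g), six per group, given 10 mg/kg doca s.c. daily with saline until systolic BP reached 170 mmHg (usually 3-4 weeks). Oral 25 mg/kg in 5 mL/kg 1% methylcellulose. Systolic BP by tail-cuff before and 1, 4, 24 h after; drop reported as mean ± SD.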

Rattus norvegicus [12] = species on record: Rattus norvegicus; experiment: Saluretic activity in rats after 5-24 hours, as potassium ion concentration in urine; assay type: functional; method in brief: as §1
Rattus norvegicus [13] = species on record: Rattus norvegicus; experiment: Saluretic activity in rats after 0-24 hours, as potassium ion concentration in urine; assay type: functional; method in brief: as §1
Rattus norvegicus [14] = species on record: Rattus norvegicus; experiment: Saluretic activity in rats after 5-24 hours, as ratio of Na+/K+ ion concentration in urine; assay type: functional; method in brief: as §1
Rattus norvegicus [15] = species on record: Rattus norvegicus; experiment: Diuretic activity in rats at time intervals of 0-24 hours; assay type: functional, Urine; method in brief: as §2
Rattus norvegicus [16] = species on record: Rattus norvegicus; experiment: Compound was tested for antihypertensive activity in rat after 24 hr postdose; assay type: functional; method in brief: as §3
Rattus norvegicus [17] = species on record: Rattus norvegicus; experiment: Compound was tested for antihypertensive activity in rat after 1 hr postdose; assay type: functional; method in brief: as §3
Rattus norvegicus [18] = species on record: Rattus norvegicus; experiment: Diuretic activity in rats at time intervals of 0-5 hours; assay type: functional, Urine; method in brief: as §2
Rattus norvegicus [19] = experiment: The heart rate was measured in spontaneous hypertensive rat after po administration at 4 hr; assay type: functional
Method in brief: (§4)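 Male-unspecified SHR (250-350 g; baseline BP at least 170 mmHg by indirect tail-cuff plethysmography), nonanesthetized, five per group. Single oral dose of 75 mg/kg. Indirect BP and heart rate recorded before dosing and 4, 8 and 24 h after. Group means reported, BP ± SEM.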

Rattus norvegicus [20] = experiment: The heart rate was measured in spontaneously hypertensive rat after po administration at 8 hr; assay type: functional; method in brief: as §4
Rattus norvegicus [21] = experiment: Blood pressure was measured in spontaneously hypertensive rat after po administration at 8 hr; assay type: functional; method in brief: as §4
Rattus norvegicus [22] = experiment: Blood pressure was measured in spontaneously hypertensive rat after po administration at 24 hr; assay type: functional; method in brief: as §4
Rattus norvegicus [23] = experiment: Blood pressure was measured in spontaneously hypertensive rat after po administration at 4 hr; assay type: functional; method in brief: as §4
Rattus norvegicus [24] = experiment: The heart rate was measured in spontaneously hypertensive rat after po administration at 24 hr; assay type: functional; method in brief: as §4

## NS(=O)(=O)c1cc2c(O)nncc2cc1Cl
Rattus norvegicus [1]
  Ratio: 2.44
Rattus norvegicus [2]
  Diuretic activity: 3.6 mL
Rattus norvegicus [3]
  Saluretic activity: 12.37 m equiv kg-1
Rattus norvegicus [4]
  Ratio: 3.18
Rattus norvegicus [5]
  Saluretic activity: 9.87 m equiv kg-1
Rattus norvegicus [6]
  Saluretic activity: 8.16 m equiv kg-1
Rattus norvegicus [7]
  Saluretic activity: 4.1 m equiv kg-1
Rattus norvegicus [8]
  Saluretic activity: 4.21 m equiv kg-1
Rattus norvegicus [9]
  Saluretic activity: 13.97 m equiv kg-1
Rattus norvegicus [10]
  Saluretic activity: 2.55 m equiv kg-1
Rattus norvegicus [11]
  Decrease in blood pressure: 33.7 mmHg
Rattus norvegicus [12]
  Saluretic activity: 2.51 m equiv kg-1
Rattus norvegicus [13]
  Saluretic activity: 5.06 m equiv kg-1
Rattus norvegicus [14]
  Ratio: 1.68
Rattus norvegicus [15]
  Diuretic activity: 11.3 mL
Rattus norvegicus [16]
  Decrease in blood pressure: 38 mmHg
Rattus norvegicus [17]
  Decrease in blood pressure: 13.7 mmHg
Rattus norvegicus [18]
  Diuretic activity: 7.7 mL

## NS(=O)(=O)c1cc2c(=O)n(Cc3ccccc3)ncc2cc1Cl
Rattus norvegicus [1]
  Ratio: 2.32
Rattus norvegicus [19]
  Heart rate: 399.6 beats min-1
Rattus norvegicus [2]
  Diuretic activity: 4.9 mL
Rattus norvegicus [20]
  Heart rate: 411.6 beats min-1
Rattus norvegicus [21]
  BP: 149 mmHg
  Delta blood pressure: 40.2 mmHg
Rattus norvegicus [3]
  Saluretic activity: 12.32 m equiv kg-1
Rattus norvegicus [4]
  Ratio: 3.29
Rattus norvegicus [5]
  Saluretic activity: 7.97 m equiv kg-1
Rattus norvegicus [6]
  Saluretic activity: 6.4 m equiv kg-1
Rattus norvegicus [7]
  Saluretic activity: 5.72 m equiv kg-1
Rattus norvegicus [22]
  BP: 170.2 mmHg
  Delta blood pressure: 14.6 mmHg
Rattus norvegicus [8]
  Saluretic activity: 5.92 m equiv kg-1
Rattus norvegicus [9]
  Saluretic activity: 13.69 m equiv kg-1
Rattus norvegicus [10]
  Saluretic activity: 1.94 m equiv kg-1
Rattus norvegicus [11]
  Decrease in blood pressure: 36 mmHg
Rattus norvegicus [12]
  Saluretic activity: 3.36 m equiv kg-1
Rattus norvegicus [13]
  Saluretic activity: 5.3 m equiv kg-1
Rattus norvegicus [14]
  Ratio: 1.78
Rattus norvegicus [23]
  BP: 163.2 mmHg
  Delta blood pressure: 23.4 mmHg
Rattus norvegicus [24]
  Heart rate: 402 beats min-1
Rattus norvegicus [15]
  Diuretic activity: 10.8 mL
Rattus norvegicus [16]
  Decrease in blood pressure: 47 mmHg
Rattus norvegicus [17]
  Decrease in blood pressure: 23 mmHg
Rattus norvegicus [18]
  Diuretic activity: 5.9 mL

## NS(=O)(=O)c1cc2cnn(Cc3ccccc3)c(=O)c2cc1Cl
Rattus norvegicus [1]
  Ratio: 1.53
Rattus norvegicus [2]
  Diuretic activity: 3.6 mL
Rattus norvegicus [3]
  Saluretic activity: 8.79 m equiv kg-1
Rattus norvegicus [4]
  Ratio: 1.36
Rattus norvegicus [5]
  Saluretic activity: 2.9 m equiv kg-1
Rattus norvegicus [6]
  Saluretic activity: 2.5 m equiv kg-1
Rattus norvegicus [7]
  Saluretic activity: 6 m equiv kg-1
Rattus norvegicus [8]
  Saluretic activity: 6.29 m equiv kg-1
Rattus norvegicus [9]
  Saluretic activity: 8.9 m equiv kg-1
Rattus norvegicus [10]
  Saluretic activity: 1.84 m equiv kg-1
Rattus norvegicus [11]
  Decrease in blood pressure: 54.3 mmHg
Rattus norvegicus [12]
  Saluretic activity: 3.9 m equiv kg-1
Rattus norvegicus [13]
  Saluretic activity: 5.74 m equiv kg-1
Rattus norvegicus [14]
  Ratio: 1.62
Rattus norvegicus [15]
  Diuretic activity: 6.2 mL
Rattus norvegicus [16]
  Decrease in blood pressure: 4.7 mmHg
Rattus norvegicus [17]
  Decrease in blood pressure: 35.3 mmHg
Rattus norvegicus [18]
  Diuretic activity: 2.6 mL

## NS(=O)(=O)c1cc(C(=O)O)c(NCc2ccco2)cc1Cl [FUROSEMIDE]
Rattus norvegicus [1]
  Ratio: 1.85
Rattus norvegicus [2]
  Diuretic activity: 3 mL
Rattus norvegicus [3]
  Saluretic activity: 16.22 m equiv kg-1
Rattus norvegicus [4]
  Ratio: 3.03
Rattus norvegicus [5]
  Saluretic activity: 16.2 m equiv kg-1
Rattus norvegicus [6]
  Saluretic activity: 13.2 m equiv kg-1
Rattus norvegicus [7]
  Saluretic activity: 1.65 m equiv kg-1
Rattus norvegicus [8]
  Saluretic activity: 3.02 m equiv kg-1
Rattus norvegicus [9]
  Saluretic activity: 17.85 m equiv kg-1
Rattus norvegicus [10]
  Saluretic activity: 4.36 m equiv kg-1
Rattus norvegicus [11]
  Decrease in blood pressure: 59.2 mmHg
Rattus norvegicus [12]
  Saluretic activity: 4.42 m equiv kg-1
Rattus norvegicus [13]
  Saluretic activity: 8.78 m equiv kg-1
Rattus norvegicus [14]
  Ratio: 0.68
Rattus norvegicus [15]
  Diuretic activity: 22 mL
Rattus norvegicus [16]
  Decrease in blood pressure: 5.3 mmHg
Rattus norvegicus [17]
  Decrease in blood pressure: 35.8 mmHg
Rattus norvegicus [18]
  Diuretic activity: 19.2 mL
